Results taken from ChEMBL document CHEMBL3228024, “Prodrug analogues of the antitumor alkaloid camptothecin” (1979).
The source made the active and inactive calls. No cut-off for these calls is given here.

Columns and labels:
P388 [1] = assay: Antitumor activity against mouse P388 cells allografted in mouse assessed as increase in mouse survival time at 3.3 mg/kg, iv for 4 to 9 days relative to control; type: functional
Outline: (§1)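 Run under NCI protocols 3LE21 (L1210) and 3PS31 (P388) in mice, six mice per test group. Drug was injected daily for 9 days, with 20–30 uninjected control animals. Mean or median survival time of the treated group was divided by that of controls and multiplied by 100, then reported as percentage increase in life span.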

P388 [2] = assay: Cytotoxicity against mouse P388 cells; type: functional
P388 [3] = assay: Antitumor activity against mouse P388 cells allografted in mouse assessed as increase in mouse survival time at 10 mg/kg, iv for 4 to 9 days relative to control; type: functional; outline: as §1
P388 [4] = assay: Antitumor activity against mouse P388 cells allografted in mouse assessed as increase in mouse survival time at 0.4 mg/kg, iv for 4 to 9 days relative to control; type: functional; outline: as §1
L1210 [5] = assay: Antitumor activity against mouse L1210 cells allografted in mouse assessed as increase in mouse survival time at 3.3 mg/kg, iv for 4 to 9 days relative to control; type: functional; outline: as §1
L1210 [6] = assay: Antitumor activity against mouse L1210 cells allografted in mouse assessed as increase in mouse survival time at 10 mg/kg, iv for 4 to 9 days relative to control; type: functional; outline: as §1
[7] = Cytotoxicity against human 9KB cells; type: functional
L1210 [8] = assay: Cytotoxicity against mouse L1210 cells; type: functional
L1210 [9] = assay: Antitumor activity against mouse L1210 cells allografted in mouse assessed as increase in mouse survival time at 0.4 mg/kg, iv for 4 to 9 days relative to control; type: functional; outline: as §1
L1210 [10] = assay: Antitumor activity against mouse L1210 cells allografted in mouse assessed as increase in mouse survival time at 1.1 mg/kg, iv for 4 to 9 days relative to control; type: functional; outline: as §1
P388 [11] = assay: Antitumor activity against mouse P388 cells allografted in mouse assessed as increase in mouse survival time at 1.1 mg/kg, iv for 4 to 9 days relative to control; type: functional; outline: as §1
L1210 [12] = assay: Antitumor activity against mouse L1210 cells allografted in mouse assessed as increase in mouse survival time at 14.3 mg/kg, iv for 4 to 9 days relative to control; type: functional; outline: as §1
[13] = tested on: Lewis lung carcinoma cell line; assay: Antitumor activity against mouse LLC cells allografted in mouse assessed as increase in mouse survival time at 44.4 mg/kg, iv for 4 to 9 days relative to control; type: functional
Outline: (§2)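 Run under NCI protocols 3B131 (B-16 melanocytic melanoma) and 3LL32 (Lewis lung carcinoma) in mice, ten mice per test group. Drug was injected every 4 days, with 20–30 uninjected control animals. Mean or median survival of treated mice over that of controls ×100 was reported as percentage increase in life span.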

L1210 [14] = assay: Antitumor activity against mouse L1210 cells allografted in mouse assessed as increase in mouse survival time at 1.6 mg/kg, iv for 4 to 9 days relative to control; type: functional; outline: as §1
[15] = tested on: Lewis lung carcinoma cell line; assay: Antitumor activity against mouse LLC cells allografted in mouse assessed as increase in mouse survival time at 14.6 mg/kg, iv for 4 to 9 days relative to control; type: functional; outline: as §2
P388 [16] = assay: Antitumor activity against mouse P388 cells allografted in mouse assessed as increase in mouse survival time at 0.5 mg/kg, iv for 4 to 9 days relative to control; type: functional; outline: as §1
P388 [17] = assay: Antitumor activity against mouse P388 cells allografted in mouse assessed as increase in mouse survival time at 4.8 mg/kg, iv for 4 to 9 days relative to control; type: functional; outline: as §1
P388 [18] = assay: Antitumor activity against mouse P388 cells allografted in mouse assessed as increase in mouse survival time at 14.3 mg/kg, iv for 4 to 9 days relative to control; type: functional; outline: as §1
B16 [19] = assay: Antitumor activity against mouse B16 cells allografted in mouse assessed as increase in mouse survival time at 4 mg/kg, iv for 4 to 9 days relative to control; type: functional; outline: as §2
B16 [20] = assay: Antitumor activity against mouse B16 cells allografted in mouse assessed as increase in mouse survival time at 14.6 mg/kg, iv for 4 to 9 days relative to control; type: functional; outline: as §2
L1210 [21] = assay: Antitumor activity against mouse L1210 cells allografted in mouse assessed as increase in mouse survival time at 0.5 mg/kg, iv for 4 to 9 days relative to control; type: functional; outline: as §1
B16 [22] = assay: Antitumor activity against mouse B16 cells allografted in mouse assessed as increase in mouse survival time at 46 mg/kg, iv for 4 to 9 days relative to control; type: functional; outline: as §2
HeLa = assay: Antitumor activity against human HeLa cells assessed as inhibition of radioactive thymidine incorporation into acid-insoluble material by DNA sedimentation assay; type: functional, cell-based
L1210 [23] = assay: Antitumor activity against mouse L1210 cells allografted in mouse assessed as increase in mouse survival time at 4.8 mg/kg, iv for 4 to 9 days relative to control; type: functional; outline: as §1
[24] = Cytotoxicity against human 9KB cells relative to camptothecin; type: functional
P388 [25] = assay: Cytotoxicity against mouse P388 cells relative to camptothecin; type: functional
[26] = tested on: Lewis lung carcinoma cell line; assay: Antitumor activity against mouse LLC cells allografted in mouse assessed as increase in mouse survival time at 4 mg/kg, iv for 4 to 9 days relative to control; type: functional; outline: as §2
P388 [27] = assay: Antitumor activity against mouse P388 cells allografted in mouse assessed as increase in mouse survival time at 1.6 mg/kg, iv for 4 to 9 days relative to control; type: functional; outline: as §1
L1210 [28] = assay: Cytotoxicity against mouse L1210 cells relative to camptothecin; type: functional
P388 [29] = assay: Antitumor activity against mouse P388 cells allografted in mouse assessed as increase in mouse survival time at 23 mg/kg, iv for 4 to 9 days relative to control; type: functional; outline: as §1
P388 [30] = assay: Antitumor activity against mouse P388 cells allografted in mouse assessed as increase in mouse survival time at 6.4 mg/kg, iv for 4 to 9 days relative to control; type: functional; outline: as §1
P388 [31] = assay: Antitumor activity against mouse P388 cells allografted in mouse assessed as increase in mouse survival time at 45 mg/kg, iv for 4 to 9 days relative to control; type: functional; outline: as §1
P388 [32] = assay: Antitumor activity against mouse P388 cells allografted in mouse assessed as increase in mouse survival time at 62.5 mg/kg, iv for 4 to 9 days relative to control; type: functional
Outline: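 Mice bearing P388 leukemia (NCI protocol 3PS31), six mice per test, drug injected daily for 9 days (in some tests for only 6 days). Controls were 20–30 animals receiving no injection. Activity was expressed as mean/median survival time of the test group divided by that of the control group ×100.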

With `CC[C@@]1(O)C(=O)OCc2c1cc1n(c2=O)Cc2cc3ccccc3nc2-1` [CAMPTOTHECIN] the T/C (P388 [1]) was 204%, the ED50 (P388 [2]) was 8.6 ×10⁻⁶ umol/ml and the T/C (P388 [3]) was 81%. The T/C (P388 [4]) was 137%, the T/C (L1210 [5]) was 168% and the T/C (L1210 [6]) was 85%. The ED50 [7] was under 2.8 ×10⁻⁶ umol/ml, the ED50 (L1210 [8]) was 2.8 ×10⁻⁶ umol/ml and the T/C (L1210 [9]) was 114%. It also gave a T/C (L1210 [10]) of 131% and a T/C (P388 [11]) of 147%.

With `CCCCCC(=O)OCc1c([C@@](O)(CC)C(=O)NC(C)C)cc2n(c1=O)Cc1cc3ccccc3nc1-2` the T/C (L1210 [12]) was 133%, the T/C [13] was 134% and the T/C (L1210 [14]) was 105%. For the same compound, the T/C [15] was 147%, the EC50 (P388 [2]; Mus musculus, P388, read-out: ED50 (the source's name)) was 1200 nM and the T/C (P388 [16]) was 107%. The T/C (P388 [17]) was 139%, the T/C (P388 [18]) was 155% and the ED50 [7] was 8.1 ×10⁻⁵ umol/ml. It also gave an ED50 (L1210 [8]) of 5.5 ×10⁻⁴ umol/ml, a T/C (B16 [19]) of 110% and a T/C (B16 [20]) of 109%. The T/C (L1210 [21]) was 105%, the T/C (B16 [22]) was 109% and the inhibition (HeLa) was “Active”. The T/C (L1210 [23]) was 116%, the Activity [24] was 29% and the Activity (P388 [25]) was 0.01%. It also gave a T/C [26] of 163%, a T/C (P388 [27]) of 107% and an Activity (L1210 [28]) of 2%.

`CC[C@@](O)(C(=O)NC(C)C)c1cc2n(c(=O)c1Cn1ccnc1)Cc1cc3ccccc3nc1-2` gave a T/C (P388 [29]) of 89%, a T/C (P388 [30]) of 105% and a T/C (P388 [31]) of 92%.

Work on `CC[C@@](O)(C(=O)NC(C)C)c1cc2n(c(=O)c1CN1CCCC1)Cc1cc3ccccc3nc1-2.Cl` yielded a T/C (P388 [32]) of 125%.
